Bioassay records deposited in PubChem by several laboratories.
Most compounds without a hit are left out; they make up all but 12% or so of the library.
b-catenin transl – beta-catenin nuclear translocation modulation; HeLa beta-catenin nuclear translocation, immunofluorescence imaging; actives 0.3% (n = 190,000); nuclear translocation activity, % at 5 µM;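 active = nuclear translocation activity above 50% at 5 µM, with a well cell count of 50 or more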;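 also: per-cell ratio of nuclear to cytoplasmic median beta-catenin stain intensity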
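Test system: human HeLa cells, endogenous beta-catenin. Times: 24 h compound exposure, 37°C. Measured by: beta-catenin immunofluorescence imaging with DAPI.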
Dynein transport – blocks dynein driven cargo transport along microtubules; 3617.4 mouse cells, GR-EGFP nuclear translocation imaging; test concentration mostly 20 µM; stimulated with dexamethasone, 1 µM; stronger effect = lower value; z-score, hits read low; actives 0.47% (n = 220,000); AID 1381;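 active = plate z-score of nuclear minus cytoplasmic receptor signal below a set negative limit, without overly bright fluorescence or cell loss, cut at about -3.5 in these data, passing the limit was not always enough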;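 also: z-score of nuclear minus cytoplasmic ring GR-EGFP intensity difference per well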
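medium = tetracycline-free induction medium containing charcoal-stripped FBS | probe or stimulus = dexamethasone, 1.0 µM final | timing = 48 h induction, then 1 h compound, then 30 min agonist, 37 °C | detection = automated 10x imaging of fixed Hoechst-stained cells | read-out basis = nuclear versus cytoplasmic GR-EGFP signal, averaged per well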
Lmaj promast – reduces viability of Leishmania major promastigotes; resazurin fluorescence viability; inhibition, % at 10 µM; actives 9% (n = 200,000); AID 1063; in the data active = inhibition above about 50%;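 also: promastigotes grown with compound for 44 hours at 28 °C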
Autophagy HCS – modulators of autophagy | calls only at 10 µM (by protocol) | actives 0.98% (n = 190,000) | MEF GFP-LC3 puncta imaging; test concentration mostly 10 µM;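 active = percentage of spot-positive cells more than 3 SD above its plate mean, without a fluorescence outlier flag or 80% toxicity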
CHOP inh – inhibitors of CHOP induction in ER stress response. inhibition, % at 10 µM. actives 3.8% (n = 220,000). AID 2732. CHO-K1 CHOP-promoter luciferase, tunicamycin-induced, 15-18 h;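 active = compounds that reduced the stress-induced luciferase reporter signal by more than about 70% of percent inhibition, limit read from the data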
MT stabilizer – microtubule stabilizers in HeLa cells; HeLa tubulin immunostaining HCS, 24 h; share of cells brighter than vehicle mean+2SD; % tubulin-high responders, % at 10 µM; actives 0.83% (n = 200,000); AID 2205;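 active = plate Z-score above 3 for both tubulin-high and condensed-nucleus cell shares, with cell loss under 80%, at 10 µM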;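 also: anti alpha tubulin signal scored within the nucleus-defined area of each cell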
Large screens that a line does not name were inactive.

Nc1oc2ccc(F)cc2c(=O)c1C=O	none (no result: b-catenin transl)
O=[N+]([O-])c1ccc(Cl)c(/C=N/n2c(-c3cccnc3)n[nH]c2=S)c1	none
O=C(NCCCN1CCc2ccccc2C1)Nc1ccc(Cl)cc1	Lmaj promast 78
Cc1cc(N2CCN(c3nc(N4CCOCC4)nc4ccccc34)CC2)c2ccccc2n1	Autophagy HCS active (no result: b-catenin transl, CHOP inh)
CCOc1cc(CNc2ncc(-c3ccc(OC)cc3)n2C)ccc1O	Lmaj promast 65
C(=N\N(Cc1ccccc1)c1ccccc1)/c1ccco1	none
CC(C)(C)C(=O)c1sc2nc(-c3cccs3)cc(C(F)(F)F)c2c1N	Lmaj promast 54, Autophagy HCS active
Cc1cccc(C(C#N)c2nc3ccccc3nc2C(F)(F)F)c1 (stereo not given)	none (no result: b-catenin transl, Dynein transport, CHOP inh)
CCOC(=O)C1=C(N)OC2=C(C(=O)CC(C)(C)C2)C1c1cc(CSc2nnnn2C)cs1 (stereo not given)	none
CN(Cc1ccccc1)c1nc(CN2CCOCC2)nc2scc(-c3ccccc3)c12	none
COCCN(C(=S)Nc1c(C)cccc1C)C(C)c1cccs1 (stereo not given)	Lmaj promast 56
CC(=O)c1cccc(NC(=O)N2CCC(NC(=O)C34CC5CC(CC(C5)C3)C4)CC2)c1	Lmaj promast 55
C/C(=N\NC(=O)C1(C)NC(C)(C)Cc2ccccc21)c1ccccc1 (stereo not given)	none
Cc1ccc(-n2nc3ccc(NC(=O)/C=C/c4ccco4)cc3n2)cc1	Lmaj promast 60
C=CCOc1ccc2c(c1)c(=O)cc(C(=O)O)n2CC	none (no result: Lmaj promast, Autophagy HCS, MT stabilizer)
CCOc1cc(CNC(CC)CO)ccc1OCC(=O)Nc1cccc(C(F)(F)F)c1 (stereo not given)	Lmaj promast 82
Cc1ccc(C)c(S(=O)(=O)c2c(N)n(/N=C/c3ccco3)c3nc4ccccc4nc23)c1	Lmaj promast 94
O=C(Nc1ccc2oc(-c3cccnc3)nc2c1)c1cc2ccccc2o1	none
COc1ccccc1[C@@H]1C(c2ccc(F)cc2)=NN(c2ccccc2)[C@H]1C(=O)N1CCOC1=O	Autophagy HCS active (no result: b-catenin transl)
CCn1cc(C2CC(=O)NC2=O)c2ccccc21 (stereo not given)	none (no result: Lmaj promast, Autophagy HCS, MT stabilizer)
Clc1ccc(-c2c[n+](Cc3ccc(Cl)cc3Cl)c3n2CCCCC3)cc1	none (no result: Lmaj promast, Autophagy HCS, MT stabilizer)
O=C(Cn1cc(C(F)(F)F)ccc1=O)N/N=C/c1ccc(Cl)c(Cl)c1	none
Cc1ccc(N2CC3=C(C2=O)C(c2ccccc2)NC(=O)N3C)cc1 (stereo not given)	none
CCC(CO)n1c(SCc2cc([N+](=O)[O-])cc3c2OCOC3)nc2ccccc2c1=O (stereo not given)	Lmaj promast 80.9
CCOc1c(OC(C)=O)ccc(/C=C/c2ccc3cccc(OC)c3n2)c1[N+](=O)[O-]	none
COc1ccc(C2C(C#N)=C(N)Oc3cc4c(cc32)OCO4)cc1 (stereo not given)	Lmaj promast 96.0 (no result: b-catenin transl)
CCNc1nc(N)nc(Oc2ccc(OCCOc3ccc(Cl)cc3Cl)nn2)n1	Lmaj promast 98
CCOC(=O)Cc1csc(NC(=O)Nc2cccc(Cl)c2)n1	none
Cc1ccc(-c2nnc3ccc(SCC(=O)N4CCc5ccccc54)nn23)cc1	CHOP inh 85
CCn1c(SCC(=O)c2ccc(NC(C)=O)c(OC)c2)nnc1-c1ccc(NS(C)(=O)=O)cc1	Lmaj promast 64
CCOc1ccc(S(=O)(=O)N(CC(=O)N/N=C/c2ccc(-c3ccc([N+](=O)[O-])cc3)o2)c2ccccc2)cc1	b-catenin transl 60, MT stabilizer 26
C=CCNC(=O)COc1cc(C)ccc1C	none
CCN1C(=O)CS/C1=N\S(=O)(=O)c1ccc(Cl)cc1	none
CC1CN(S(=O)(=O)c2cccc(C(=O)OCc3cc(=O)oc4cc(O)ccc34)c2)CC(C)O1 (stereo not given)	Lmaj promast 95.9 (no result: b-catenin transl, CHOP inh)
Cc1cc(C)n(-c2nnc(NCc3ccc(Cl)cc3)nn2)n1	Lmaj promast 91
Cc1ccc(N2C(=O)c3ccccc3C2Nc2cccnc2)nc1 (stereo not given)	Lmaj promast 69 (no result: Autophagy HCS)
COc1ccc(C(=O)c2c(C)c3ccccc3n2CC(O)CNC(C)C)cc1 (stereo not given)	Lmaj promast 96.7 (no result: b-catenin transl)
O=C(CSCc1ccc([N+](=O)[O-])cc1)Nc1ccccc1C(=O)O	none
O=C(/C=C/c1ccco1)OCC1CCCN2CCCCC12 (stereo not given)	none
N/C(Cc1ccccc1)=N\OC(=O)c1cccc2ccccc12	Lmaj promast 97 (no result: b-catenin transl)
COc1ccc(C(=O)CC(Nc2ccc([N+](=O)[O-])cc2)c2ccc(OC)cc2)cc1 (stereo not given)	Lmaj promast 82
O=S(=O)(c1ccccc1)N(CC(O)Cn1c2ccccc2c2ccccc21)c1ccccc1 (stereo not given)	Lmaj promast 100
C=CCn1c(SCC(=O)N2c3ccccc3Sc3ccccc32)nnc1-c1ccco1	none (no result: Lmaj promast, Autophagy HCS, MT stabilizer)
CC(=O)N1CCCC1(C(=O)O)c1ccccc1 (stereo not given)	none (no result: Lmaj promast, Autophagy HCS, MT stabilizer)
CN(C(=O)COC(=O)c1cc(NS(=O)(=O)c2cc([N+](=O)[O-])ccc2Cl)ccc1O)C1CCCCC1	none
c1ccc2c(CCNc3ncnc4nc[nH]c34)c[nH]c2c1	MT stabilizer 17 (no result: CHOP inh)
COc1ccc(C(=O)C(C)Oc2cccc(NC(=O)c3cccc([N+](=O)[O-])c3)c2)cc1 (stereo not given)	none
Nc1nc(-c2ccccc2)cn1/N=C/c1ccccc1	none (no result: Lmaj promast, Autophagy HCS, MT stabilizer)
CC(C)CCNC(=S)Nc1ccccc1F	Lmaj promast 52
CCN(CCn1cccn1)C(=O)CC1C(=O)NCCN1Cc1ccc(OC)c(OC)c1 (stereo not given)	Autophagy HCS active
O=C(CSc1nc2ncc(Br)cc2[nH]1)c1cccc([N+](=O)[O-])c1	Lmaj promast 53.8
Cc1noc(C)c1COc1cccc(C(=O)NCCc2c[nH]c3ccccc23)c1	MT stabilizer 24
Cc1ccc(CC(NC(=O)c2ccccc2)C(=O)NC(Cc2ccccc2)C(=O)O)cc1 (stereo not given)	none
Cc1ccc(NC(=S)N/N=C2\CC(C)(C)Oc3ccc(O)cc32)cc1	none
Cn1c(=O)c2c(nc(NNC(=O)C(F)(F)F)n2C)n(C)c1=O	none
C=CCc1cccc(/C=N/NC(=O)c2ccccc2OC)c1O	Lmaj promast 98
O=C(Nc1ccc(N=Nc2ccccc2)cc1)c1ccccc1Cl	none
COC(=O)N/N=C(\C)c1ccc2ccccc2c1OC(F)F	Lmaj promast 56
Cc1ccc(CN(c2ccc(C(=O)Nc3ccc4c(c3)OCO4)cc2)S(C)(=O)=O)cc1	none (no result: b-catenin transl)
CC(=O)Nc1nc(NC(=O)/C=C/c2ccccc2)n(-c2ccccc2)n1	Lmaj promast 95
C/C(=N\NC(=O)CC1(C)OCCO1)c1cccs1	Autophagy HCS active
Clc1ccc2c(c1)C(c1cccs1)=NNC(c1cccnc1)=N2	none
CCN=C(Nc1cccc(F)c1)SC1CC(=O)N(c2ccc(OC)cc2)C1=O (stereo not given)	CHOP inh 90 (no result: b-catenin transl)
Oc1ccc(N=Cc2ccc(O)c(O)c2)cc1	Lmaj promast 100 (no result: CHOP inh)
Cc1ccc(CNC(=O)CSCc2ccccc2)cc1	Autophagy HCS active
OCC[C@@H]1C[C@@H](O)[C@H](O)[C@]2(CCCCO2)O1	none (no result: b-catenin transl)
O=C(/C=C/c1cn(-c2ccccc2)nc1-c1cccnc1)N1CCCCC1	none
